Assay results from ChEMBL document CHEMBL1143590, “Synthesis and monoamine transporter binding properties of 3beta-(3',4'-disubstituted phenyl)tropane-2beta-carboxylic acid methyl esters” (J Med Chem, 2005).

Experiments:
[1] = Binding affinity towards serotonin transporter determined using [3H]paroxetine as radioligand
How it was run: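 Serotonin transporter affinity from competition binding versus [³H]paroxetine at a final concentration of 0.2 nM.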

[2] = Binding affinity towards norepinephrine transporter determined using [3H]nisoxetine as radioligand
How it was run: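 Competition binding at the norepinephrine transporter against [³H]nisoxetine, present at 1.0 nM final concentration.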

[3] = Binding affinity of compound towards dopamine transporter determined using [3H]WIN-35 428 as radioligand
How it was run: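 Competition binding at the dopamine transporter; displacement of [³H]WIN 35,428 at 0.5 nM final concentration.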

`COC(=O)C1C(c2ccc(Cl)c(Br)c2)CC2CCC1N2C` (stereo unspecified) showed a Ki [1] of 0.78 nM, a Ki [2] of 7.24 nM and an IC50 [3] of 0.42 nM.

`COC(=O)C1C(c2ccc(C)c(C)c2)CC2CCC1N2C` (stereo unspecified) showed a Ki [1] of 9.88 nM, a Ki [2] of 107 nM and an IC50 [3] of 0.43 nM.

Work on `COC(=O)C1C2CC[C@H](C[C@@H]1c1ccc(I)c(Cl)c1)N2C` (stereo partly specified) yielded a Ki [1] of 1.04 nM, a Ki [2] of 1.26 nM and an IC50 [3] of 0.26 nM.

`COC(=O)C1C(c2ccc(Br)c(Cl)c2)CC2CCC1N2C` (stereo unspecified) gave a Ki [1] of 0.94 nM, a Ki [2] of 1.31 nM and an IC50 [3] of 0.12 nM.

With `COC(=O)C1C(c2ccc(Br)c(I)c2)CC2CCC1N2C` (stereo unspecified) the Ki [1] was 1.14 nM, the Ki [2] was 10.4 nM and the IC50 [3] was 0.21 nM.

`COC(=O)C1C(c2ccc(I)c(I)c2)CC2CCC1N2C` (stereo unspecified) gave a Ki [1] of 2 nM, a Ki [2] of 40.4 nM and an IC50 [3] of 0.98 nM.

`COC(=O)[C@@H]1C2CC[C@H](C[C@@H]1c1ccccc1)N2C` gave a Ki [1] of 1060 nM, a Ki [2] of 920 nM and an IC50 [3] of 23 nM.

Molecule `COC(=O)C1C(c2ccc(Cl)c(Cl)c2)CC2CCC1N2C` (stereo unspecified) has a Ki [1] of 3.13 nM, a Ki [2] of 18 nM and an IC50 [3] of 0.79 nM.

With `COC(=O)C1C(c2ccc(Cl)c(I)c2)CC2CCC1N2C` (stereo unspecified) the Ki [1] was 1.39 nM, the Ki [2] was 15.1 nM and the IC50 [3] was 0.41 nM.

In the case of `COC(=O)C1C(c2ccc(Br)c(Br)c2)CC2CCC1N2C` (stereo unspecified), the Ki [1] is reported as 0.71 nM, the Ki [2] is reported as 2.8 nM and the IC50 [3] is reported as 0.27 nM.

Molecule `COC(=O)C1C2CC[C@H](C[C@@H]1c1ccc(I)c(Br)c1)N2C` (stereo partly specified) has a Ki [1] of 0.58 nM, a Ki [2] of 1.96 nM and an IC50 [3] of 0.2 nM.

`COC(=O)C1C2CC[C@H](C[C@@H]1c1ccc(Cl)c(C)c1)N2C` (stereo partly specified) showed a Ki [1] of 10.5 nM, a Ki [2] of 36.2 nM and an IC50 [3] of 0.82 nM.
